Source: ChEMBL document CHEMBL3785075, “Novel Water-Soluble Amphotericin B-PEG Conjugates with Low Toxicity and Potent in Vivo Efficacy” (J Med Chem, 2016)
≈ marks a conversion by molar mass, not a printed value. Calls of active or inactive are those of the source. No cut-off for these calls is given here.

Columns and labels:
[1] = test system: MEF; test: Cytotoxicity against mouse MEF cells assessed as cell viability after 24 hrs by MTT assay; assay type: cell-based
[2] = test system: Aspergillus flavus; test: Antifungal activity against Aspergillus flavus after 48 hrs by CLSI-M27-A3 method; assay type: functional
[3] = test system: Candida albicans; test: Antifungal activity against Candida albicans CBS 562 infected in ICR mouse assessed as fungal burden in mouse spleen at 7 mg/kg after 24 hrs; assay type: functional, organism-based
[4] = test system: Candida albicans; test: Antifungal activity against Candida albicans CBS 562 infected in ICR mouse assessed as increase in survival rate of animal at 3.5 mg/kg after 24 days; assay type: functional, organism-based
[5] = test system: Candida albicans; test: Antifungal activity against Candida albicans CBS 562 infected in ICR mouse assessed as increase in survival rate of animal at 1.75 mg/kg after 24 days; assay type: functional, organism-based
[6] = test system: Mus musculus; test: AUC(0 to 24 hrs) in ICR mouse at 1 mg/kg, iv after 24 hrs by HPLC analysis; assay type: ADME, organism-based; parameters: dose 1 mg/kg, time < 24 hr, route intravenous; conditions: in vivo
[7] = Toxicity against human RBC assessed as hemolytic activity at 6 ug/ml after 1 to 21 hrs; assay type: cell-based; conditions: erythrocyte
[8] = test system: Aspergillus terreus; test: Antifungal activity against Aspergillus terreus after 48 hrs by CLSI-M27-A3 method; assay type: functional
[9] = test system: Candida albicans; test: Antifungal activity against Candida albicans CBS 562 infected in ICR mouse assessed as fungal burden in mouse spleen at 3.5 mg/kg after 24 hrs; assay type: functional, organism-based
[10] = test system: Pichia kudriavzevii; test: Antifungal activity against Candida krusei after 48 hrs by CLSI-M27-A3 method; assay type: functional
[11] = test system: Candida albicans; test: Antifungal activity against Candida albicans CBS 562 infected in ICR mouse assessed as fungal burden in mouse kidney at 7 mg/kg after 24 hrs; assay type: functional, organism-based
[12] = Solubility of compound in saline by HPLC analysis; assay type: physicochemical
[13] = Elimination rate constant in ICR mouse at 1 mg/kg, iv by HPLC analysis; assay type: ADME, organism-based; conditions: in vivo
[14] = Elimination half life in ICR mouse at 1 mg/kg, iv by HPLC analysis; assay type: ADME, organism-based; conditions: in vivo, read-out: beta t1/2 (converted)
[15] = test system: Aspergillus niger; test: Antifungal activity against Aspergillus niger after 48 hrs by CLSI-M27-A3 method; assay type: functional
[16] = test system: Candida albicans; test: Antifungal activity against Candida albicans after 48 hrs by CLSI-M27-A3 method; assay type: functional
[17] = Fraction unbound in ICR mouse plasma by HPLC analysis; assay type: ADME, cell-free
[18] = test system: Candida albicans; test: Antifungal activity against Candida albicans CBS 562 infected in ICR mouse assessed as fungal burden in mouse spleen at 1 mg/kg after 24 hrs; assay type: functional, organism-based
[19] = test system: Candida albicans; test: Antifungal activity against Candida albicans CBS 562 infected in ICR mouse assessed as increase in survival rate of animal at 7 mg/kg after 24 days; assay type: functional, organism-based
[20] = test system: Aspergillus fumigatus; test: Antifungal activity against Aspergillus fumigatus after 48 hrs by CLSI-M27-A3 method; assay type: functional
[21] = test system: Candida albicans; test: Antifungal activity against Candida albicans CBS 562 infected in ICR mouse assessed as fungal burden in mouse kidney at 1 mg/kg after 24 hrs; assay type: functional, organism-based
[22] = Volume of distribution in ICR mouse at 1 mg/kg, iv after 24 hrs by HPLC analysis; assay type: ADME, organism-based; conditions: in vivo
[23] = Toxicity in iv dosed ICR mouse; assay type: organism-based; conditions: in vivo
[24] = test system: Mus musculus; test: Metabolic stability in ICR mouse at 1 mg/kg, iv after 48 hrs by HPLC analysis; assay type: ADME, organism-based; conditions: in vivo
[25] = test system: Candida albicans; test: Antifungal activity against Candida albicans CBS 562 infected in ICR mouse assessed as fungal burden in mouse kidney at 3.5 mg/kg after 24 hrs; assay type: functional, organism-based
[26] = test system: Rhizopus arrhizus; test: Antifungal activity against Rhizopus oryzae after 48 hrs by CLSI-M27-A3 method; assay type: functional
[27] = test system: Candida albicans; test: Antifungal activity against Candida albicans CBS 562 assessed as viable cells at 2 times MIC after 2 hrs by time kill analysis relative to control; assay type: functional
[28] = Clearance in ICR mouse at 1 mg/kg, iv after 24 hrs by HPLC analysis; assay type: ADME, organism-based; conditions: in vivo
[29] = Mean residence time(0 to 24 hrs) in ICR mouse at 7.5 mg/kg, iv after 24 hrs by HPLC analysis; assay type: ADME, organism-based; conditions: in vivo
[30] = test system: Mus musculus; test: Metabolic stability in ICR mouse assessed as hydrolysis at 1 mg/kg, iv after 24 hrs by HPLC analysis; assay type: ADME, organism-based; conditions: in vivo
[31] = test system: Candida albicans; test: Antifungal activity against Candida albicans CBS 562 infected in ICR mouse assessed as increase in survival rate of animal at 1 mg/kg after 24 days; assay type: functional, organism-based
[32] = test system: Candida albicans; test: Antifungal activity against Candida albicans CBS 562 infected in ICR mouse assessed as fungal burden in mouse spleen at 1.75 mg/kg after 24 hrs; assay type: functional, organism-based
[33] = test system: Candida albicans; test: Antifungal activity against Candida albicans CBS 562 infected in ICR mouse assessed as fungal burden in mouse kidney at 1.75 mg/kg after 24 hrs; assay type: functional, organism-based
[34] = test system: Mus musculus; test: Metabolic stability in ICR mouse assessed as hydrolysis at 7.5 mg/kg, iv after 24 hrs by HPLC analysis; assay type: ADME, organism-based; conditions: in vivo
[35] = Elimination half life in ICR mouse at 7.5 mg/kg, iv by HPLC analysis; assay type: ADME, organism-based; conditions: in vivo, read-out: beta t1/2 (converted)
[36] = Chemical stability of compound in phosphate buffer saline assessed as hydrolysis after 24 hrs by HPLC analysis; assay type: physicochemical; conditions: read-out: Drug degradation
How it was run: (§1)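 Conjugate incubated in phosphate-buffered saline; samples taken at 4 h and after prolonged incubation to 24 h; percent hydrolysis determined by HPLC.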

[37] = test system: Mus musculus; test: Metabolic stability in ICR mouse at 7.5 mg/kg, iv after 48 hrs by HPLC analysis; assay type: ADME, organism-based; conditions: in vivo
[38] = Chemical stability of compound in phosphate buffer saline assessed as hydrolysis after 4 hrs by HPLC analysis; assay type: physicochemical; how it was run: as §1
[39] = Clearance in ICR mouse at 7.5 mg/kg, iv after 24 hrs by HPLC analysis; assay type: ADME, organism-based; conditions: in vivo
[40] = AUC(0 to 24 hrs) in ICR mouse at 7.5 mg/kg, iv after 24 hrs by HPLC analysis; assay type: ADME, organism-based; parameters: time < 24 hr, dose 7.5 mg/kg, route intravenous; conditions: in vivo
[41] = Volume of distribution in ICR mouse at 7.5 mg/kg, iv after 24 hrs by HPLC analysis; assay type: ADME, organism-based; conditions: in vivo
[42] = test system: Serum; test: Metabolic stability in mouse serum assessed as hydrolysis after 24 hrs by HPLC analysis; assay type: ADME
[43] = test system: MEF; test: Cytotoxicity against mouse MEF cells assessed as cell viability at 1000 ug/ml after 24 hrs by MTT assay; assay type: cell-based
[44] = Elimination rate constant in ICR mouse at 7.5 mg/kg, iv by HPLC analysis; assay type: ADME, organism-based; conditions: in vivo
[45] = Mean residence time(0 to 24 hrs) in ICR mouse at 1 mg/kg, iv after 24 hrs by HPLC analysis; assay type: ADME, organism-based; conditions: in vivo

## C[C@@H]1[C@H](O)[C@@H](C)/C=C/C=C/C=C/C=C/C=C/C=C/C=C/[C@H](O[C@@H]2O[C@H](C)[C@@H](O)[C@H](N)[C@@H]2O)C[C@@H]2O[C@](O)(C[C@@H](O)C[C@@H](O)[C@H](O)CC[C@@H](O)C[C@@H](O)CC(=O)O[C@H]1C)C[C@H](O)[C@H]2C(=O)O [AMPHOTERICIN B]
[1]
  IC50: 6.6 µg/mL (≈ 7.14 µM)
[2]
  MFC: 0.5 µg/mL (≈ 0.541 µM)
  MIC: 0.5 µg/mL (≈ 0.541 µM)
[3]
  Activity: Active
[4]
  Activity: Active
[5]
  Activity: Active
[6]
  AUC: 63.983 µg·h/mL
[7]
  Activity: Toxic
[8]
  MFC: 4 µg/mL (≈ 4.33 µM)
  MIC: 2 µg/mL (≈ 2.16 µM)
[9]
  Activity: Active
[10]
  MFC: 1 µg/mL (≈ 1.08 µM)
  MIC: 0.5 µg/mL (≈ 0.541 µM)
[11]
  Activity: Active
[12]
  solubility: < 1 µg/mL
[13]
  k el: 1.19e-05 s⁻¹
[14]
  half-life: 958 min
[15]
  MFC: 0.5 µg/mL (≈ 0.541 µM)
  MIC: 0.5 µg/mL (≈ 0.541 µM)
[16]
  MFC: 0.5 µg/mL (≈ 0.541 µM)
  MIC: 0.25 µg/mL (≈ 0.271 µM)
[17]
  fraction unbound: 0.11
[18]
  Activity: Active
[19]
  Activity: Active
[20]
  MFC: 0.5 µg/mL (≈ 0.541 µM)
  MIC: 0.25 µg/mL (≈ 0.271 µM)
[21]
  Activity: Active
[22]
  Vd: 0.006 L
[23]
  MTD: 1.1 mg/kg
[24]
  Stability: Unstable
[25]
  Activity: Active
[26]
  MFC: 250 µg/mL (≈ 271 µM)
  MIC: 0.25 µg/mL (≈ 0.271 µM)
[27]
  Activity: 100%
[28]
  clearance: 0.00417 mL/min
[29]
  MRT last: 9.66 h
[30]
  Stability: Stable
[31]
  Activity: Active
[32]
  Activity: Active
[33]
  Activity: Active

## COC(=O)[C@H]1[C@@H]2C[C@@H](O[C@@H]3O[C@H](C)[C@@H](O)[C@H](NC(=O)CCOCCOCCOCCOCCOCCOCCOCCOCCN)[C@@H]3O)/C=C/C=C/C=C/C=C/C=C/C=C/C=C/[C@H](C)[C@@H](O)[C@@H](C)[C@H](C)OC(=O)C[C@H](O)C[C@H](O)CC[C@@H](O)[C@H](O)C[C@H](O)C[C@](O)(C[C@@H]1O)O2
[2]
  MFC: 2 µg/mL (≈ 1.47 µM)
  MIC: 2 µg/mL (≈ 1.47 µM)
[3]
  Activity: Active
[34]
  Stability: Stable
[4]
  Activity: Active
[5]
  Activity: Active
[35]
  half-life: 189 min
[36]
  degraded at 24 h: 0.8%
[7]
  Activity: Non-toxic
[8]
  MFC: 16 µg/mL (≈ 11.8 µM)
  MIC: 16 µg/mL (≈ 11.8 µM)
[9]
  Activity: Active
[37]
  Stability: Unstable
[10]
  MFC: 4 µg/mL (≈ 2.94 µM)
  MIC: 2 µg/mL (≈ 1.47 µM)
[38]
  Stability: Stable
[11]
  Activity: Active
[12]
  solubility: 700 µg/mL (≈ 514 µM)
[39]
  clearance: 0.00847 mL/min
[15]
  MFC: 2 µg/mL (≈ 1.47 µM)
  MIC: 2 µg/mL (≈ 1.47 µM)
[40]
  AUC(0-t) at 24 h: 421 µg·h/mL
[16]
  MFC: 2 µg/mL (≈ 1.47 µM)
  MIC: 1 µg/mL (≈ 0.734 µM)
[17]
  fraction unbound: 0.9
[18]
  Activity: Active
[19]
  Activity: Active
[20]
  MFC: 2 µg/mL (≈ 1.47 µM)
  MIC: 1 µg/mL (≈ 0.734 µM)
[21]
  Activity: Active
[23]
  MTD: 42 mg/kg
[41]
  Vd: 0.002 L
[25]
  Activity: Active
[26]
  MFC: 4000 µg/mL (≈ 2940 µM)
  MIC: 4 µg/mL (≈ 2.94 µM)
[42]
  Stability: Stable
[43]
  Activity: Non-toxic
[27]
  Activity: 100%
[44]
  k el: 6.11e-05 s⁻¹
[45]
  MRT last: 5.43 h
[31]
  Activity: Active
[32]
  Activity: Active
[33]
  Activity: Active

## C[C@@H]1[C@H](O)[C@@H](C)/C=C/C=C/C=C/C=C/C=C/C=C/C=C/[C@H](O[C@@H]2O[C@H](C)[C@@H](O)[C@H](NC(=O)CCOCCOCCOCCOCCOCCOCCOCCOCCN)[C@@H]2O)C[C@@H]2O[C@](O)(C[C@@H](O)C[C@@H](O)[C@H](O)CC[C@@H](O)C[C@@H](O)CC(=O)O[C@H]1C)C[C@H](O)[C@H]2C(=O)O
[1]
  IC50: 280 µg/mL (≈ 208 µM)
[2]
  MFC: 4 µg/mL (≈ 2.97 µM)
  MIC: 4 µg/mL (≈ 2.97 µM)
[36]
  degraded at 24 h: 0.5%
[7]
  Activity: Toxic
[8]
  MFC: 32 µg/mL (≈ 23.7 µM)
  MIC: 32 µg/mL (≈ 23.7 µM)
[10]
  MFC: 8 µg/mL (≈ 5.94 µM)
  MIC: 4 µg/mL (≈ 2.97 µM)
[38]
  Stability: Stable
[12]
  solubility: 5500 µg/mL (≈ 4080 µM)
[15]
  MFC: 1 µg/mL (≈ 0.742 µM)
  MIC: 1 µg/mL (≈ 0.742 µM)
[16]
  MFC: 4 µg/mL (≈ 2.97 µM)
  MIC: 1 µg/mL (≈ 0.742 µM)
[20]
  MFC: 4 µg/mL (≈ 2.97 µM)
  MIC: 4 µg/mL (≈ 2.97 µM)
[23]
  MTD: 22 mg/kg
[26]
  MFC: 8000 µg/mL (≈ 5940 µM)
  MIC: 8 µg/mL (≈ 5.94 µM)
